This note sets out measurements from ChEMBL document CHEMBL4680213, “Novel androgen receptor antagonist identified by structure-based virtual screening, structural optimization, and biological evaluation” (Eur J Med Chem, 2020).

Activity calls are given as the source filed them. The calls are words filed in the database; no cut-off is given here. A value given as a limit tells only on which side of the number the result lay.

Data set [1] concerns PC-3. Description: Antiproliferative activity against human PC-3 cells assessed as reduction in cell proliferation measured after 72 hrs by MTT assay. Format: functional, cell-based. An outline of the steps:
(§1)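 LNCaP, C4-2, PC3 and DU145 seeded in RPMI-1640 with 5% charcoal-stripped serum (LNCaP 3×10^3, the others 1.5×10^3 cells/well). After 24 h at 37 °C, treated with 5 nM DHT and serial compound dilutions for 72 h. MTT 4 h, formazan dissolved overnight in 10% SDS-0.1% HCl-PBS. A570 read with 650 nm reference.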
(In general: Formazan colour is commonly taken as a measure of viable cells.)

The target in data set [2] is T1, Androgen receptor (Homo sapiens) (UniProt P10275).
T1 sequence (whole entry): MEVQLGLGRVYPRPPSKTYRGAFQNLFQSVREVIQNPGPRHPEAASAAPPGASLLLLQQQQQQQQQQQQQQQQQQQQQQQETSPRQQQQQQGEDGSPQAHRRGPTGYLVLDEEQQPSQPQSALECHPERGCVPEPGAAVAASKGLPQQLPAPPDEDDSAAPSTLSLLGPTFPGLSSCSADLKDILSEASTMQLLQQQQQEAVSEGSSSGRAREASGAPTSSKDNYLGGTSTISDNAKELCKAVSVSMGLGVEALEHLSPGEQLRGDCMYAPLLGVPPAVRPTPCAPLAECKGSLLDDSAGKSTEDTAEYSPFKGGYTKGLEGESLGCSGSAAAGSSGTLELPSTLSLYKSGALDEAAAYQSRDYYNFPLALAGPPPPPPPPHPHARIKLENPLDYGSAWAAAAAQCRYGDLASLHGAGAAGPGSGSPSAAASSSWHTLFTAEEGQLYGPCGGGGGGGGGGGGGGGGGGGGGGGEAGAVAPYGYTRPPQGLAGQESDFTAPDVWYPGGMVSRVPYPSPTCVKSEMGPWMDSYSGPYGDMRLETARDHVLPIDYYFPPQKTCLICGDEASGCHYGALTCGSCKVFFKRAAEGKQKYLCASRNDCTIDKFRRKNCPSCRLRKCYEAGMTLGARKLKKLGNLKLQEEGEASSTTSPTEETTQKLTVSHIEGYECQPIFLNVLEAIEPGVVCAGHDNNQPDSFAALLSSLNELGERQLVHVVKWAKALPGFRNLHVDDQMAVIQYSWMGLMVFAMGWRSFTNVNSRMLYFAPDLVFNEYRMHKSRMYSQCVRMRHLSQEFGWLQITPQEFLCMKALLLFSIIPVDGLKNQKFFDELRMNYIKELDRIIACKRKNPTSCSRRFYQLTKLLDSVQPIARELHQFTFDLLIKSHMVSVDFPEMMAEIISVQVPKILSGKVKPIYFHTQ
Description: Displacement of fluormone-AL green from GST-tagged androgen receptor LBD (unknown origin) at 10 uM measured after 4 hrs by fluorescence polarization assay. The note with it: filed as antagonist. Put shortly: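 PolarScreen AR competitor assay. Compound mixed with GST-tagged AR-LBD and Fluormone AL Green in AR Green assay buffer, incubated 4 h at room temperature protected from light. Fluorescence polarization (mP) measured.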
For orientation: Fluorescence polarisation rises when a labelled molecule tumbles more slowly, as on binding a larger partner.

The target in data set [3] is T2, Androgen receptor (Homo sapiens, UniProt P10275).
T2 sequence (P10275 whole entry): T1 sequence (whole entry)
The data set is classed as cell-based, LNCaP.

Data set [4] has as its target T1, Androgen receptor (Homo sapiens). Description: Antagonist activity at androgen receptor in human LNCaP cells transfected with ARR2 PB-eGFP assessed as inhibition of DHT-induced transcriptional activity at 10 uM measured after 3 days by fluorescence assay relative to control. Format: cell-based. The note with it: filed as antagonist, time 3.0 day. An outline of the steps: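 LNCaP-ARR2PB-eGFP reporter cells in RPMI-1640 starved 5 days in 5% charcoal-stripped serum. Seeded at 3.5×10^4 cells/well, 24 h at 37 °C, 5% CO2. Co-treated with 5 nM DHT and compound at 10 µM (screen) or 0–50 µM. Fluorescence read after 3 days (ex 485, em 535 nm).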

Data set [5] addresses T2, Androgen receptor. Put plainly: Displacement of fluormone-AL green from GST-tagged androgen receptor LBD (unknown origin) measured after 4 hrs by fluorescence polarization assay.
For data set [6], the system named is DU-145. Description: Antiproliferative activity against human DU-145 cells assessed as reduction in cell proliferation measured after 72 hrs by MTT assay. The data set is classed as functional, cell-based. An outline of the steps: as §1
In data set [7] the test system is NIH3T3. Description: Cytotoxicity against mouse NIH/3T3 cells assessed as reduction in cell viability at 50 uM after 24 hrs by MTT assay. The data set is classed as cell-based. As to conditions: nih3t3, 24 h.
Data set [8] concerns LNCaP C4-2. Put plainly: Antiproliferative activity against human LNCaP C4-2 cells assessed as reduction in cell proliferation measured after 72 hrs by MTT assay. The data set is classed as functional, cell-based. An outline of the steps: as §1
The test system of data set [9] is LNCaP. Put plainly: Antiproliferative activity against human LNCaP cells assessed as reduction in cell proliferation measured after 72 hrs by MTT assay. Format: functional, cell-based. An outline of the steps: as §1
Data set [10] addresses T3, Prostate-specific antigen (Homo sapiens, UniProt P07288).
T3 sequence (P07288 whole entry): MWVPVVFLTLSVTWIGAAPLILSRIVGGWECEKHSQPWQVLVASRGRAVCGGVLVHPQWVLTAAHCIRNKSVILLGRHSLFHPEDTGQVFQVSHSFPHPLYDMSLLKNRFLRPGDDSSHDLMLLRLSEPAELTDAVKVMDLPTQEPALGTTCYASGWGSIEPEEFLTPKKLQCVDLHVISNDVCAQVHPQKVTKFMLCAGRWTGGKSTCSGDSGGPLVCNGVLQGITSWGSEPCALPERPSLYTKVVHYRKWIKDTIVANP
Description: Inhibition of prostate specific antigen in human LNCaP cells. Format: cell-based.

Data set [11] addresses T1, Androgen receptor (Homo sapiens). Description: Antagonist activity at androgen receptor in human LNCaP cells assessed as reduction in DHT-induced TMPRSS2 mRNA expression after 48 hrs by SYBR green dye based qPCR analysis. The data set is classed as cell-based. The note with it: filed as antagonist. Put shortly: (§2)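 LNCaP cells kept in medium with 5% charcoal-stripped serum in six-well plates. Treated with DHT 5 nM plus compound at 0.1, 1 or 10 μM, or DMSO. mRNA extracted 48 h after treatment, reverse transcribed and quantified by qPCR.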
On the technique in general: Real-time PCR tracks product formation cycle by cycle.

The test system of data set [12] is LNCaP. Put plainly: Effect on prostate specific antigen mRNA expression in human LNCaP cells at 0.1 to 10 uM measured after 48 hrs by SYBR green dye based qPCR analysis. The data set is classed as functional, cell-based. The note with it: dose 0.1-10 µM. Put shortly: as §2

The term inhibition denotes the change of the read-out against control, counted positive when it falls. One may read the IC50 as the concentration at which inhibition is half-maximal. High values mean lower potency, low ones higher potency. As to `Clc1ccccc1C1Nc2ccc3ccccc3c2C2C=CCC21` (stereo unspecified), the result in data set [1], in data set [6] and in data set [8] was Active. Also, the inhibition result in data set [2] was “Active”. For the same compound, the half-maximal inhibitory concentration (IC50) in [3] stood at 2400 nM; in data set [5] it was 4.02 µM. Besides, the inhibition in data set [4] is greater than 50%. In addition, the Activity entry in data set [7] is “Non-Toxic”.

With `Clc1ccc(C2Nc3ccc4ccccc4c3C3OCCCC23)c(Cl)c1` (stereo unspecified), the IC50 in data set [3] is 20400 nM.

Regarding `CCOC(=O)C1Nc2ccc3ccccc3c2C2C=CCC12` (stereo unspecified), the inhibition entry in data set [2] is “Active”. The compound further gave a half-inhibitory concentration (IC50) in [3] of 820 nM.

`Fc1ccccc1C1Nc2ccc3ccccc3c2C2C=CCC21` (stereo unspecified): the inhibition result in [2] was “Active”. The same compound showed an IC50 in [3] of 220 nM.

The compound `c1ccc(C2Nc3ccc4ccccc4c3C3C4CCC(C4)C23)cc1` (stereo unspecified) registered an IC50 in data set [3] of 5600 nM. This counts as single-digit micromolar.

On to `Clc1ccc(C2Nc3ccc4ccccc4c3C3C4CCC(C4)C23)cc1` (stereo unspecified), for which the IC50 in data set [3] was 7450 nM.

With `Clc1ccc(C2Nc3ccc4ccccc4c3C3C=CCC32)cc1` (stereo unspecified), the inhibition entry in [2] was “Active”. Further, in [3], the IC50 is 1920 nM.

Take `CNC(=O)c1ccc(N2C(=S)N(c3ccc(C#N)c(C(F)(F)F)c3)C(=O)C2(C)C)cc1F` [ENZALUTAMIDE]: the outcome in data set [1], in [9], in data set [6] and in [8] was Active. In data set [10], this compound yielded an IC50 of 130 nM.

In the case of `Brc1ccc(C2Nc3ccc4ccccc4c3C3C=CCC32)cc1` (stereo unspecified), the result in data set [1], in [9], in data set [6], in [12] and in [8] was Active. The Activity result in data set [11] is “Dose-dependent effect”; in [7] it was “Non-Toxic”. Moreover, the inhibition result in [2] is “Active”. For the same compound, the concentration for half-maximal inhibition (IC50) in data set [3] was 150 nM.
